Data on eleven compounds can be found in ChEMBL document CHEMBL4393723, “Caffeic acid phenethyl ester (CAPE)-derivatives act as selective inhibitors of acetylcholinesterase” (Eur J Med Chem, 2019).

In data set [1] the test system is FaDu. Kind of data set: Cytotoxicity against human FADU cells measured after 96 hrs by SRB assay. In kind it is cell-based. To be noted: for EC50: Homo sapiens, FaDu; for Activity: human, fadu. In short, it runs like this: (§1)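 Cells seeded on day 0 and exposed from 24 h to at least six concentrations (1, 3, 7, 12, 20, 30 µM), with final DMSO/DMF at most 0.5%. After 96 h treatment, fixed in 10% TCA for 24 h at 4 °C and stained about 20 min with 0.4% SRB in 1% acetic acid. Bound dye dissolved in 10 mM Tris base, read at 570 nm. EC50 from 4-parameter Hill fit (top 100, bottom 0), three independent experiments in triplicate.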
A general note: Sulforhodamine B stains cellular protein and so reports cell mass.

Data set [2] has as its system HT-29. The data set can be described thus: Cytotoxicity against human HT-29 cells measured after 96 hrs by SRB assay. It is filed as cell-based. Particulars: for EC50: Homo sapiens, HT-29, 96 h; for Activity: human, ht-29, 96 h. Put shortly: as §1
Data set [3] has as its system MCF7. Kind of data set: Cytotoxicity against human MCF7 cells measured after 96 hrs by SRB assay. It is filed as cell-based. To be noted: for EC50: Homo sapiens, MCF7, 96 h; for Activity: human, mcf7, 96 h. Put shortly: as §1
For data set [4], the system named is NIH3T3. Kind of data set: Cytotoxicity against mouse NIH/3T3 cells measured after 96 hrs by SRB assay. Particulars: for EC50: Mus musculus, NIH3T3, 96 h; for Activity: mouse, nih3t3, 96 h. It is filed as cell-based. Put shortly: as §1
Data set [5] has as its system A2780. The data set can be described thus: Cytotoxicity against human A2780 cells measured after 96 hrs by SRB assay. It is filed as cell-based. Particulars: for EC50: Homo sapiens, A2780, 96 h; for Activity: human, a2780, 96 h. Put shortly: as §1
For data set [6], the system named is SW-1736. Kind of data set: Cytotoxicity against human SW1736 cells measured after 96 hrs by SRB assay. It is filed as cell-based. To be noted: for EC50: Homo sapiens, SW-1736, 96 h; for Activity: human, sw-1736, 96 h. Put shortly:
as §1

Data set [7] can be described thus: Solubility of the compound. It is filed as physicochemical.
In data set [8] the target is T1, Acetylcholinesterase (Electrophorus electricus, UniProt O42275). Kind of data set: Mixed inhibition of electric eel AChE using butyrylcholine iodide as substrate preincubated for 20 mins followed by substrate addition and measured every minute for 30 mins Dixon/Cornish-Bowden plot analysis.
T1 sequence (O42275 whole entry): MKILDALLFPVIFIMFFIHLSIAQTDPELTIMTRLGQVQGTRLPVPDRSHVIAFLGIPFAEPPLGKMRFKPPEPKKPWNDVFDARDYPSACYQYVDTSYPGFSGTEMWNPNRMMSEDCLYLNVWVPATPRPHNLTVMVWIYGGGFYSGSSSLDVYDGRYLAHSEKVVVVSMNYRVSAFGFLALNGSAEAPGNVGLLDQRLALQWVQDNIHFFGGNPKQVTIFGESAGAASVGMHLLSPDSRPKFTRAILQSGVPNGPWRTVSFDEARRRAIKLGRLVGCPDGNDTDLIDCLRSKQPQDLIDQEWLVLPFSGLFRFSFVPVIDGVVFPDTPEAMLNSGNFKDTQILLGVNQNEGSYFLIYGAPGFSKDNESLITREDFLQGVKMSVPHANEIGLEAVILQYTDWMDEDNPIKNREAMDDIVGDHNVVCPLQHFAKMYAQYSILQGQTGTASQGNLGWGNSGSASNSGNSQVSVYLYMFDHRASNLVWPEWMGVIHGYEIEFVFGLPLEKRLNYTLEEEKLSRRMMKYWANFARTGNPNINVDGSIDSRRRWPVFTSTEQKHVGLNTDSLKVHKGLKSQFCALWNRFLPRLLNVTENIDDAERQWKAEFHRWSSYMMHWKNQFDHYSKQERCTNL
For data set [9], the target named is T1, Acetylcholinesterase. Kind of data set: Mixed inhibition of electric eel AChE using acetylcholine iodide as substrate preincubated for 20 mins followed by substrate addition and measured every minute for 30 mins by Lineweaver-Burk plot analysis.

The term EC50 denotes the concentration needed to bring the measured effect to its halfway point. Higher therefore signals a less potent agent. As for `COc1ccc(/C=C/C(=O)OCCc2ccccc2)cc1OC`, the EC50 turned out to be 17.2 µM in data set [1]; 16.7 µM in data set [2]; 16.2 µM in data set [3]; 17.7 µM in [4]; 17 µM in [5]; 16.7 µM in data set [6].
Consider `O=C(/C=C/c1ccc(OCc2ccccc2)c(OCc2ccccc2)c1)OCCc1ccc(OC(=O)/C=C/c2ccc(OCc3ccccc3)c(OCc3ccccc3)c2)cc1`, for which, in data set [7], the solubility result was “Insoluble”.
Usually Ki stands for the equilibrium dissociation constant of an inhibitor or competing ligand from its target. Read a high Ki as lower affinity. As to `O=C(/C=C/c1ccc(OCc2ccccc2)c(OCc2ccccc2)c1)OCCc1ccccc1O`, the Ki in data set [8] came to 12.1 µM; in [9], 8.55 µM.
Regarding `O=C(/C=C/c1ccc(OCc2ccccc2)c(OCc2ccccc2)c1)OCCc1cccc(OC(=O)/C=C/c2ccc(OCc3ccccc3)c(OCc3ccccc3)c2)c1`, in data set [7], the solubility entry is reported as “Insoluble”.
With `COc1cc(/C=C/C(=O)OCCc2ccccc2)cc(OC)c1OCCc1ccccc1`, the values for the Ki in [8] and in [9] were 2.44 µM and 1.97 µM, respectively. Moreover, the Activity result in data set [1], in [2], in [3], in data set [4], in data set [5] and in data set [6] was “Non-Toxic” in each case.
With `O=C(/C=C/c1ccc(OCc2ccccc2)c(OCc2ccccc2)c1)OCCc1ccccc1OC(=O)/C=C/c1ccc(OCc2ccccc2)c(OCc2ccccc2)c1`, the solubility entry in [7] is reported as “Insoluble”.
With `O=C(/C=C/c1ccc(OCc2ccccc2)c(OCc2ccccc2)c1)OCCc1ccc(OC(=O)/C=C/c2ccc(OCc3ccccc3)c(OCc3ccccc3)c2)c(OC(=O)/C=C/c2ccc(OCc3ccccc3)c(OCc3ccccc3)c2)c1`, the figures for the Ki in [8] and in data set [9] were 1.8 µM and 0.72 µM, respectively. The Activity entry in [1], in data set [2], in data set [3], in [4], in data set [5] and in data set [6] was “Non-Toxic” throughout.
As to `O=C(/C=C/c1cccc(Cl)c1)OCCc1ccccc1`, the Ki in data set [8] worked out at 56.6 µM; in [9], 14.2 µM.
The like results for `COc1ccc(/C=C/C(=O)OCCc2ccccc2)c(OC)c1` were, in that order, 34.8 µM and 11.9 µM.
Consider `O=C(/C=C/c1cccc(Br)c1)OCCc1ccccc1`, for which the figures for the inhibition constant (Ki) in [8] and in data set [9] were 30.9 µM and 8.82 µM, respectively.
In the case of `O=C(/C=C/c1ccc(O)c(O)c1)OCCc1ccccc1` [CAFFEIC ACID PHENETHYL ESTER], the EC50 is 12.1 µM in [1]; greater than 30 µM in data set [2]; 12.1 µM in data set [3]; 21.4 µM in data set [4]; 3.5 µM in data set [5]; 4.7 µM in data set [6].
